About 300 (0.091%) of roughly 330,000 compounds were called active. For the sample, actives were picked, then their nearest neighbours and some compounds at random. Values without a mark were called inactive.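 Rule for the calls: active = percent activation above the screen-wide mean plus 3 SD (cut at about 25% in these data); inactive = the rest.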
What follows are compounds tested against Caspase-7 (Homo sapiens) (UniProt P55210) (assay: activation of procaspase-7 enzyme – biochemical, absorbance, HTS, human, counter-screen for procaspase-3 activator project, primary screen (AID 463210)). Details: recombinant procaspase-7, Ac-DEVD-pNA absorbance 405 nm; at 8.5 µM; stronger effect = higher value; D23A/D198A/D206A triple mutant, cannot self-cleave; scale: DMSO 0, 5 µM enzyme 100.
Sequence of Caspase-7 (Homo sapiens) (P55210 whole entry D23A/D198A/D206A): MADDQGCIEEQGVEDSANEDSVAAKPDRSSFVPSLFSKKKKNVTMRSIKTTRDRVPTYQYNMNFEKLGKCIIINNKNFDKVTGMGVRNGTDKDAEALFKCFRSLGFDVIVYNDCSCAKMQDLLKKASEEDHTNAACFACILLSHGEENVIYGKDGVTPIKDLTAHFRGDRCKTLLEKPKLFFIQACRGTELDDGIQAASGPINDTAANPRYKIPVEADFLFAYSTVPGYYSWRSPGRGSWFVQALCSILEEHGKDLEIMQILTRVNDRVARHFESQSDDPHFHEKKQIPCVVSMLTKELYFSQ
Outline: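 System: Procaspase-7 triple mutant (PC-7 D3A); measure: % activation from two-timepoint absorbance difference, scaled to controls; times: 1 h compound preincubation, 2 h substrate cleavage, 25 °C; also added: Ac-DEVD-pNA substrate, 400 µM as added; measured by: Epi-absorbance of released pNA at 405 nm, two timepoints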

In order of rising activation:
1. O=C(Cn1cncn1)N/N=C/c1c2ccccc2cc2ccccc12  -18.1%
2. Oc1ccc(-c2onc3ccc(Cl)cc23)cc1  -16.8%
3. Nc1c(-c2cccc(Cl)c2)cnn1-c1cccc([N+](=O)[O-])c1  -13%
4. O=C1CCCCN1CCCC(=O)N1CCCC(Nc2ccc(F)cc2)C1 (stereo unspecified)  -11.7%
5. CC(OC(=O)c1ccc2noc(-c3ccccc3)c2c1)C(N)=O (stereo unspecified)  -10.9%
6. COc1ccc2sc(-c3ccc(S(C)(=O)=O)cc3)c(-c3ccc(C(N)=O)cc3)c2c1  -9.45%
7. COc1ccccc1CNC(=O)CN1CCC(n2cnc3cc(F)ccc32)CC1  -8.61%
8. O=C(O)c1cc(S(=O)(=O)NC2CCCc3ccccc32)ccc1O (stereo unspecified)  -8.22%
9. NS(=O)(=O)c1ccc(CCNC(=O)COC(=O)COc2cccc(C(F)(F)F)c2)cc1  -7.58%
10. CCOC(=O)C1(CCOc2ccccc2)CCN(Cc2cc(OC)cc(OC)c2)CC1  -7.5%
11. CCOc1ccc2c(c1)c(=O)c(S(=O)(=O)c1ccc(C)cc1)cn2CC  -6.47%
12. Cc1ccc(S(=O)(=O)N2CCC(C(=O)N[C@@H](C)C(=O)NCc3ccco3)CC2)cc1  -5.6%
13. CC(C(=O)N1CCN(c2ccccc2F)CC1)c1ccc([N+](=O)[O-])cc1 (stereo unspecified)  -5.29%
14. CC(C)(C)c1ccc(/C=C2\Oc3c(ccc(O)c3CN3CCN(CCO)CC3)C2=O)cc1  -5.14%
15. CC1(c2nnc(Cc3ccccc3)o2)CC(c2ccccc2F)=NO1 (stereo unspecified)  -4.57%
16. Cc1cc(C)cc(Oc2c(C(F)(F)F)oc3cc(OCC(=O)O)ccc3c2=O)c1  -4.44%
17. CCn1c2ccccc2c2cc(NC(=O)C/C(C)=N/NC(=O)c3ccccc3N)ccc21  -4.21%
18. S=C(Nc1ccc(Br)cc1)NC1CCN(Cc2ccccc2)CC1  -4.11%
19. COc1ccc(NC(=O)CNC(=O)Cn2ccc3ccccc3c2=O)c(OC)c1  -4.04%
20. CCCCc1ccc(NS(=O)(=O)c2cccc(C(=O)N3CCCN(C)CC3)c2)cc1  -3.56%
21. COc1ccc(CN(C(=O)CSc2nnc(-c3ccc(OC)c(OC)c3)o2)c2ccc(F)cc2)cc1  -3.3%
22. CCC(CC)NC(=O)CSc1nnc(-c2c[nH]c3ccccc23)o1  -2.98%
23. Cc1ccc(CSCCNC(=O)CN(c2ccc(F)cc2)S(C)(=O)=O)cc1  -2.84%
24. Cc1csc(/N=C/N(C)C)c1C#N  -2.59%
25. O=S(=O)(NCCSc1ccccn1)c1ccc(Cl)cc1  -2.06%
26. Cc1coc2c1c(C)cc1oc(=O)c(CC(=O)NCC(=O)N[C@H](C(=O)O)C(C)C)c(C)c12  -1.78%
27. COc1ccc(-n2cc(CNC3CCOCC3)c(-c3cccc(F)c3)n2)cc1  -1.78%
28. CC(C)CN1CCNC(=O)C1CC(=O)N(C)CC1CCOCC1 (stereo unspecified)  -1.75%
29. COc1ccc(OCc2cc(C(=O)N3CCCC3)no2)c2ccccc12  -1.07%
30. Cc1cc(Cl)c2oc(C(=O)N3CCC(O)(c4ccccc4)CC3)c(C)c2c1  -0.4%
31. COc1ccc(Nc2ncnc3ccc(Br)cc23)c(OC)c1  -0.33%
32. CC(C)C1Nc2c(C(=O)O)cccc2C(Nc2ccccc2C(=O)O)C1(C)C (stereo unspecified)  -0.22%
33. Cc1ccc2c(C)c(C(=O)N3CCN(c4ccncc4)CC3)oc2c1C  0%
34. O=C(NCCCO)/C(=C\C=C\c1ccccc1)NC(=O)c1ccccc1Cl  0.01%
35. CCCCCCCCCCOC(=O)Cn1c(COc2ccc(C)cc2)[n+](C)c2ccccc21  0.03%
36. CCOC(=O)Cn1c2c(c(-c3ccccc3OC)cc1=O)CCCC2  0.27%
37. Cc1nccn1CCC1CCCCN1C(=O)CCc1nnc(-c2ccsc2)o1 (stereo unspecified)  0.42%
38. CC1CCN(C(=O)Cn2nnnc2CN2CCOCC2)CC1  0.88%
39. CN=C1SC(CC(=O)Nc2ccc(C(=O)O)cc2)C(=O)N1C (stereo unspecified)  1.33%
40. Nc1ncnc(Nc2cccc(Cl)c2Cl)n1  1.33%
41. CCOC(=O)C1(CCOC)CCN(Cc2ccc(C(=O)OC)cc2)CC1  1.4%
42. Cc1ccc(-c2csc(N3CCN(c4cc5c(cc4Cl)nc(-c4ccncc4)n5CCOCCO)CC3)n2)cc1  1.55%
43. CC(=O)N1c2ccc(S(=O)(=O)N3CCCC(C(=O)NCc4ccc(Cl)cc4)C3)cc2CC1C (stereo unspecified)  1.56%
44. Cc1ccc(S(=O)(=O)NCCC(=O)OCC(=O)N(C)c2ccccc2)cc1  1.61%
45. CNS(=O)(=O)c1cccc(C(=O)NCC2CCCCC2)c1  1.69%
46. CCOC(=O)C1CCN(C(=O)COC(=O)C2CCN(S(=O)(=O)c3ccc4c(c3)OCCO4)CC2)CC1  2.16%
47. Cc1ccccc1N(C(=O)CNC(=O)c1cccs1)C(C(=O)NC1CCCC1)c1ccncc1 (stereo unspecified)  2.19%
48. COC(=O)CC1=NN(c2nc(C)cc(C)n2)C(=O)C1  2.23%
49. CCOC(=O)/C=C/c1ccc(C(F)(F)F)cc1S(=O)(=O)NC(C)(C)C  2.37%
50. CCCc1c(C(=O)N/N=C(\C)CCc2ccc(OC)cc2)nnn1-c1nonc1N  2.5%
51. O=C1CN(C(=O)c2cc(F)cc(F)c2)c2ccccc2N1  2.59%
52. Cn1nc(C(F)(F)F)c(-c2ccc(F)cc2)c1NC(=O)CSCC(=O)O  3.17%
53. Cc1c(C(=O)N(Cc2ccccc2)Cc2cccnc2)cnn1-c1ccc(F)cc1  3.32%
54. CCOC(=O)CN1C(=O)C(=O)c2cc(C)ccc21  3.45%
55. OCCC1CN(Cc2cccn2-c2nccs2)CCN1CCc1ccccc1 (stereo unspecified)  3.58%
56. COC(=O)c1cccnc1NC(=S)NC(C)C  3.88%
57. CCNS(=O)(=O)c1ccc(NC(=O)c2cncc(Br)c2)cc1  3.96%
58. COc1ccc(Nc2ncnc3sc(C)cc23)cc1  4.02%
59. CC(=O)Nc1ccc(NS(=O)(=O)c2cc(C)sc2C)cc1  4.24%
60. COc1ccc(N2CCN(S(=O)(=O)c3cc4c5c(c3)C(C)C(=O)N5CCC4)CC2)cc1 (stereo unspecified)  4.7%
61. C=CCN(c1ccccc1C(=O)NCC(=O)OCC)S(=O)(=O)c1ccc(C)cc1  4.75%
62. CN(CC(=O)Nc1ccccc1Cl)C(=O)c1ccccc1SCC(=O)N1CCCC1  5.38%
63. CCCSc1ncccc1C(=O)O  5.5%
64. CCCS(=O)(=O)N1CCC(C(=O)NCCc2ccc(OC)c(OC)c2)CC1  5.54%
65. O=C(C[n+]1cc(-c2ccc(Cl)c(Cl)c2)n2c1CCC2)c1cccs1  5.63%
66. COc1ccc(OC)c(S(=O)(=O)Nc2cccc(-c3ccc4nncn4n3)c2)c1  5.81%
67. Cc1ccc(S(=O)(=O)N2C[C@@H]3CCCC[C@@H]3[C@@H](C)[C@H]2c2cn(Cc3ccccc3)c3ccc(F)cc23)cc1  6.02%
68. O=C(NC1CCCC1)C(c1ccco1)N(C(=O)c1csnn1)c1ccccc1 (stereo unspecified)  6.3%
69. Cn1cnnc1Sc1ccc(S(C)(=O)=O)cc1[N+](=O)[O-]  6.34%
70. COc1ccc(CNC(=O)COC(=O)CCS(=O)(=O)c2ccc(C)cc2)cc1OC  6.34%
71. COc1ccc(N2CCN(C(=O)Cn3cnc4sc(C)c(S(=O)(=O)N5CCOCC5)c4c3=O)CC2)cc1  7.13%
72. COC(=O)/C=C(\Oc1ccccc1)C1(O)CCCCC1  7.7%
73. CCCCNS(=O)(=O)c1ccc2nc(SCC(=O)Nc3cc(C)cc(C)c3)[nH]c2c1  7.82%
74. COC(=O)c1ccc(NS(=O)(=O)c2cc3c4c(c2)C(C)C(=O)N4CCC3)cc1 (stereo unspecified)  8.38%
75. Cn1cc(S(=O)(=O)NC(c2ccccc2)c2ccccc2)c(=O)n(C)c1=O  8.63%
76. O=C(CCn1nnc2ccccc2c1=O)N[C@@H](Cc1c[nH]c2ccccc12)C(=O)O  9.07%
77. Cc1ccccc1NC(=O)CSC1=NCCN1  9.38%
78. CCCCCc1nnc(NC(=O)c2ccc(=O)n(C)n2)s1  9.59%
79. CCOc1cc(C(=O)N2CCc3cc(OC)c(OC)cc3C2)ccc1OC(F)F  10.5%
80. Cc1cc(C)c(S(=O)(=O)NCC2CCC(C(=O)NCc3ccc4c(c3)OCO4)CC2)c(C)c1 (stereo unspecified)  10.5%
81. Cc1ccc(Cc2cncc(O)c2)cc1S(=O)(=O)O  10.6%
82. O=C(NCCS(=O)(=O)N1CCN(c2ccccc2F)CC1)c1ccc(Br)o1  10.8%
83. CCOc1cc(C(=O)OCC(=O)Nc2cccc(C)c2)ccc1OCC(=O)N1CCOCC1  15.3%
84. O=C(NCCc1ccco1)c1ccc(OCc2cn3ccccc3n2)cc1  15.8%
85. COc1ccc(-c2sc3ccc(OC)cc3c2C#Cc2ccccn2)cc1  25.1%

With `CNS(=O)(=O)c1cccc(C(=O)NC2CCCc3ccccc32)c1` (stereo unspecified) the activation was 38.5% (active).
For `CCOC(=O)C1(CCOC)CCN(Cc2cc3ccccc3s2)CC1`, the activation was 31.9% (active).
In the case of `COc1ccc2sc(-c3ccc(S(C)(=O)=O)cc3)c(C#Cc3cncn3C)c2c1`, the activation is reported as 32.4% (active).
For `COc1ccc(Nc2ncnc3sc(-c4ccccc4)cc23)c(OC)c1`, the activation was 47.3% (active).
With `COc1ccc(-c2onc3ccc(C(C)=O)cc23)cc1` the activation was 68.7% (active).
With `CCCCOC(=O)Cn1c(=O)n(CC(=O)OCCCC)c2cc(C)ccc21` the activation was 26.8% (active).

Reference: PubChem BioAssay AID463210 (The Scripps Research Institute Molecular Screening Center, 2010)
